# Screens as filed in PubChem.
# Gli-Sufu antag = blocks Gli-Sufu signaling in a luciferase reporter. inhibition, % at 5 µM. Sufu-KO-LIGHT fibroblasts, Gli luciferase reporter luminescence. 0.74% of 340,000 active;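 active = inhibition above about 55%, limit read from the data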;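 note: 0% = DMSO-treated cells and 100% = wells with medium but no cells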
# UPR CHOP act = apoptotic UPR (CHOP) activation. activation, % at 10 µM. CHO-CHOP luciferase reporter, luminescence; percent of tunicamycin response over DMSO baseline. 0.34% of 330,000 active. AID 449763;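 active = at 10 µM dose, activation of 40% or more, normalized to positive control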;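 note: 100% = tunicamycin at 10 µg/mL and 0% = DMSO alone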
#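 assay system = CHO CHOP reporter cells | amount = 500 CHO-CHOP cells per well | buffer or medium = F12 with 10% FBS | incubation = 16-18 h cell attachment, then 6 h compound exposure, 37 °C | detection = luminescence read with Steady-Glo | read-out = percent activation relative to tunicamycin control | controls = tunicamycin high control, DMSO low control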
# 697 NFkB inh = inhibitors of the PMA/ionomycin-induced NF-kB reporter in 697 B cells | 0.33% of 330,000 active | AID 435022 | inhibition, % at 4 µM | 697 B-cell NF-kB luciferase reporter, 16 h; in the data active = inhibition above about 35%
# Jurkat NFkB inh = lowers PMA/ionomycin-induced NF-kB signal in Jurkat cells; PMA/ionomycin-induced NF-kB luciferase reporter, luminescence; inhibition, % at 4 µM; 0.53% of 330,000 active; in the data active = inhibition above about 50%
# UPR XBP1 act = adaptive UPR (XBP1) activation; activation, % at 20 µM; CHO-XBP1 luciferase reporter, IRE1-XBP1 UPR activation, luminescence; percent of tunicamycin response, DMSO as zero; AID 463104; 0.33% of 330,000 active;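 active = versus positive control, 20 µM dose yields 30% or more activation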;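 note: 100% = tunicamycin at 10 µg/mL and 0% = DMSO only wells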
#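 Material: CHO cell line with stable XBP1 luciferase reporter; buffer or medium: F12 medium containing 10% fetal bovine serum; compound: single point, 20 µM final compound, 1% DMSO; incubation: 6 h treatment, 37 °C; measured by: glow luminescence from Steady-Glo reagent; evaluation: activation, % of tunicamycin; control set: tunicamycin high, DMSO low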
# CHOP inh = inhibitors of CHOP induction in ER stress response | CHO-K1 CHOP-promoter luciferase, tunicamycin-induced, 15-18 h | inhibition, % at 10 µM | 3.8% of 220,000 active | AID 2732;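 active = compounds that reduced the stress-induced luciferase reporter signal by more than about 70% of percent inhibition, limit read from the data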;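 note: 0% = tunicamycin plus vehicle and 100% = wells without tunicamycin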
# XBP1 UPR conf = adaptive UPR (XBP1) activation, confirmed | shares compounds with UPR XBP1 act | CHO-XBP1 IRE1-XBP1 luciferase reporter, luminescence | activation, % at 20 µM | 63% of 1,000 active;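 active = reporter signal at least 30% of the positive control's activation in two or more of four replicate wells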;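 note: plate controls were DMSO negative control for no effect and tunicamycin 10 µg/mL positive control for full effect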
# * marks the source's active call; other numbers are inactive results; . = not tested or not shown. Most compounds without a hit are left out; they make up all but 3.9% or so of the library.
SMILES,Gli-Sufu antag,UPR CHOP act,697 NFkB inh,Jurkat NFkB inh,UPR XBP1 act,CHOP inh,XBP1 UPR conf
Cn1c(/C=C/c2ccc(Cl)cc2Cl)c([N+](=O)[O-])c(=O)n(C)c1=O,7,26,-13,8,38*,.,39*
CN(C)CCCNC(=O)c1ccc(-c2nc(-c3ccc(Cl)cc3)cs2)cc1,-8,9,-164,-4,82*,-65,159*
CC1(C)C[C@H](O)[C@]2(CO)[C@H](O)C[C@]3(C)C(=CCC4[C@@]5(C)CC[C@H](O)C(C)(C)C5CC[C@]43C)[C@@H]2C1 (stereo partly drawn),5,39,1,13,146*,.,73*
CC(C)C(=O)N(c1cc2sc(=O)oc2c2ccccc12)S(=O)(=O)c1cccs1,-2,24,0,11,48*,69,49*
Cc1ccc(NC(=O)/C(C#N)=C(\N)C(Cl)(Cl)Cl)nc1,-77,25,-50,-51,30,101*,-4
Cc1c(CCC(=O)N[C@@H](CCCNC(N)=O)C(=O)O)c(=O)oc2cc3oc4c(c3cc12)CCCC4,20,-6,26,-9,-7,.,.
CCC(=O)Nc1nnc(SCC(=O)c2ccc3c(c2)Cc2ccccc2-3)s1,-4,-2,-13,7,52*,33,29*
COc1ccc(C2c3[nH]c4ccccc4c3CCN2C(=O)c2ccc(=O)n(C)n2)c(F)c1 (stereo not drawn),25,1,-29,-35,1,-2,.
COc1ccc(C(=O)NC(=S)NNC(=O)[C@H]2C[C@@H]2c2ccccc2)cc1OC,-15,1,18,0,65*,34,14
Cc1nc([N+](=O)[O-])c(Br)n1CC(=O)c1ccccc1,0,5,-8,12,-2,-97,.
Cc1noc(C)c1COc1ccccc1C(=O)NC(C)c1ccc(Cl)cc1 (stereo not drawn),10,-1,11,4,0,.,.
CCn1c(/C=C/c2ccc(O)c(O)c2)nc2ccccc2c1=O,33,37,-29,14,37*,.,21
O=S(=O)(c1ccccc1)c1nc(-c2ccc(Cl)cc2)oc1NCCCN1CCOCC1,18,4,19,18,0,.,.
COc1ccc2cc3cc(C(=O)Nc4ccccc4N4CCN(C)CC4)oc3nc2c1,7,3,-43,22,40*,86*,13
Cc1ccc(S(=O)(=O)n2nc(OC(=O)c3ccco3)cc2N)cc1,12,0,3,-5,1,50,.
N#C/C(=C\c1ccccc1Br)C(=O)NC1CC1,-2,1,14,-1,-5,.,.
COc1ccc(C(=O)NC(=S)Nc2cc3oc4ccccc4c3cc2OC)cc1,3,27,4,-10,34*,78*,11
CC(C)N(C(=O)[C@H]1C[C@H](CC(=O)NCc2cccc(C(F)(F)F)c2)C(=O)N2CCc3c([nH]c4ccc(Cl)cc34)[C@]12C)C(C)C,1,9,32,.,55*,.,70*
COc1ccc2[nH]c(C)c(CCNC(=S)Nc3cccc(C)c3C)c2c1,4,0,11,1,-4,14,.
COc1ccccc1CC(=O)Nc1ccc(-c2noc(COc3ccc(Cl)c(C)c3)n2)cc1,17,6,1,5,31*,-12,8
COc1cccc(-c2nn(-c3ccc(F)cc3)cc2C(=O)NCC2CCCO2)c1 (stereo not drawn),-6,-1,-8,0,1,.,.
Cc1cccn2c(=O)c3cc(C(=O)NC4CCCCCC4)sc3nc12,-28,2,14,-1,355*,.,97*
COc1ccc(-c2csc(C3=C(O)CN(Cc4ccc(Cl)cc4)C3=N)n2)cc1OC,-8,2,-16,-32,43*,45,134*
O=C(COC(=O)/C=C/c1ccc2c(c1)OCO2)NC1CC1,-10,-1,-12,1,-1,33,.
COc1ccc(C(CCNC(C)c2ccccc2)c2ccc(F)cc2)cc1 (stereo not drawn),26,2,-5,7,46*,15,63*
SMILES,Gli-Sufu antag,UPR CHOP act,697 NFkB inh,Jurkat NFkB inh,UPR XBP1 act,CHOP inh,XBP1 UPR conf
O=c1oc2ccccc2c(O)c1Cc1cc(Cl)c2cccnc2c1O,6,0,9,-3,-2,0,.
NC(=O)c1ccsc1NC(=O)COC(=O)Cc1c[nH]c2ccccc12,14,2,-3,3,-2,.,.
CCC(C(=O)Nc1cccnc1)n1c(=O)[nH]c2ccccc2c1=O (stereo not drawn),3,0,4,8,-3,.,.
O=c1oc2cc(O[C@@H]3OC[C@@H](O)[C@H](O)[C@H]3O)ccc2c2ccccc12,23,-2,-10,-21,-2,.,.
CCOC(=O)C1=C(C)NC(=O)NC1c1ccc(-c2ccc(Cl)cc2)o1 (stereo not drawn),11,-2,-8,13,0,45,.
COc1ccc(C(CCNCc2ccccc2)c2ccc(F)cc2)cc1 (stereo not drawn),23,1,6,-3,48*,20,71*
O=C(COc1ccc2ccc(=O)oc2c1)Nc1c(Cl)cccc1C(F)(F)F,2,-2,16,17,31*,.,-2
CN(CC(=O)N1CCN(Cc2ccccc2)CC1)C(=O)Cc1ccc(Cl)c(Cl)c1,0,0,16,3,-3,.,.
COc1ccccc1-n1c(SC(C)C(=O)NCC2CCCO2)nc2cc(Cl)ccc2c1=O (stereo not drawn),5,2,10,11,-4,.,.
O=C(CCCCn1c(=O)c2ccccc2n(CC(=O)Nc2cccc(F)c2)c1=O)NCc1ccco1,-2,1,-8,11,-5,14,.
COc1ccc2oc(-c3ccc(NC(=O)c4ccc(N5CCOCC5)c([N+](=O)[O-])c4)cc3)nc2c1,-7,3,-227,-15,64*,2,23
COc1cc(-c2cc(-c3ccc(O)cc3)nc(N)c2C#N)ccc1O,49,2,28,-5,12,15,.
COc1cc(CNCCO)cc(Cl)c1OCc1ccc(Cl)cc1Cl,9,2,1,-10,63*,95*,134*
CN(Cc1ccccc1)c1nc(-c2ccc([N+](=O)[O-])cc2)nc2ccccc12,24,-2,-1,-9,-2,30,.
CCCn1c(Nc2nc3ccccc3n2C)nc2ccccc21,5,1,-5,15,55*,18,57*
